Here are results for 1 molecule from ChEMBL document CHEMBL1671834, “Novel 3-aryl indoles as progesterone receptor antagonists for uterine fibroids” (ACS Med Chem Lett, 2011).

Data set [1] concerns Oryctolagus cuniculus. Nature of the data set: Antagonist activity at progesterone receptor in estrogen-primed immature New Zealand White rabbit assessed as inhibition of progesterone-induced endometrial transformation at 1 mg/kg, sc by McPhail assay. Type of data set: functional, organism-based. On the set-up: dose 1 mg/kg. The essentials:
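Immature rabbits primed with estrogen, given progesterone 1 mg/kg with test compound at various sc doses. Endometrial transformation scored by McPhail Index.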

Data set [2] is described as follows: Oral bioavailability in rat. The class given is ADME, organism-based. The following applies: in vivo. In outline:
(§1)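 Compound given to rats as an oral suspension. Bioavailability, tmax, elimination half-life, volume of distribution and clearance determined.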

Data set [3] in a line: Elimination half life in rat. Conditions: in vivo. The class given is ADME, organism-based. The essentials:
as §1

The nature of data set [4]: Volume of distribution in rat. The class given is ADME, organism-based. Conditions: in vivo. In outline:
as §1

Data set [5] relates to Rattus norvegicus. Nature of the data set: Antagonist activity at progesterone receptor in orally dosed ovariectomized Sprague-Dawley rat assessed as reversal of R5020-induced down-regulation of estradiol-induced increase in complement 3 mRNA expression by C3 rat uterine assay. The class given is functional. The following applies: po. In outline: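 Ovariectomized rats dosed orally (mg/kg dose response). Estrogen (E2, 0.05 mg/kg) induces complement C3 mRNA in uterus. Progestin R5020 (0.1 mg/kg) down-regulates it. Read-out is reversal of the R5020 effect, expressed as fold over asoprisnil (5 mg/kg). ED50 derived from the dose response.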

A short description of data set [6]: Tmax in rat. Type of data set: ADME, organism-based. The following applies: in vivo. In outline:
as §1

Data set [7] in a line: Clearance in rat. Conditions: in vivo. Type of data set: ADME, organism-based. In outline: as §1
The test system of data set [8] is Oryctolagus cuniculus. Nature of the data set: Agonist activity at progesterone receptor in estrogen-primed immature New Zealand White rabbit assessed as stimulation of progesterone-induced endometrial transformation at 30 mg/kg, sc by McPhail assay. Type of data set: functional, organism-based. On the set-up: dose 30 mg/kg. The essentials: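 Immature rabbits primed with estrogen, dosed sc without progesterone. Endometrial transformation scored by McPhail Index.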

Calls of active or inactive are those of the source.

For the molecule `CC(C)n1cc(-c2ccc(C#N)c(F)c2)c2ccc(NS(C)(=O)=O)cc21`, the result in data set [1] and in data set [8] was Active. Also, the bioavailability in data set [2] stood at 31.4%. In data set [3], this molecule had a half-life of 19.8 h. In data set [4], the Vd was 2.3 L/kg. Also, in data set [5], the 50% effective dose (ED50) was found to be 0.33 mg/kg. Besides, the Tmax in data set [6] was determined as 4 h. The clearance in data set [7] turned out to be 2.5 mL/min/kg.

In general, bioavailability refers to the share of a dose that reaches the circulation, judged against a reference dose that is usually intravenous. A higher bioavailability goes with good availability. By half-life is commonly meant the time needed for the level to fall by half in the phase considered. Lower therefore signals rapid decline. The term Vd denotes a proportionality between amount in the body and measured concentration, not a real space. A high value points to wide distribution into tissue. A word on the ED50: it is the dose that gives a 50% effect, or the effect in half of the subjects. Usually Tmax stands for the time at which the peak concentration occurs. A word on the clearance: it is the rate of elimination divided by the concentration.
